Where two headings read alike, the source gives them in different places. Values belong to the molecule of their own block, whether it stands above or below them. Where a SMILES comes first, the peptide text is derived from it. Bridges are numbered along the chain shown (N, C = ends). Where no end group is shown, it is not given here. The star is where a group is joined. IRDye800CW = CC1(C)C(/C=C/C2=C(Oc3ccc(S(=O)(=O)O)cc3)C(=C/C=C3/N(CCCCS(=O)(=O)O)c4ccc(S(=O)(=O)O)cc4C3(C)C)/CCC2)=[N+](CCCCCC(=O)*)c2ccc(S(=O)(=O)[O-])cc21
Assays:
[1] = reference standard; ref [53]; cited from earlier work
[2] = test system: inguinal lymph node of C57BL/6 mice; experiment: lymphatic clearance from inguinal lymph node, NIR fluorescence imaging; assay type: in vivo, mouse; settings: for percent of maximal fluorescence intensity retained over the study period: intradermal, 0–50 min, normalized to maximum
Outline: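 C57BL/6 mice were induced with 2–3% isoflurane and kept under <1% for 50 min at 37°. […] A region near the inguinal node was imaged at 200 ms/frame at 0.5, 2.5, 15, 30 and 50 min. Signal was normalized to each agent's maximum node intensity; Student's t test, α = 0.05.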

[3] = HPLC degradation study of ICG in saline; assay type: physicochemical; settings: 100 μg/mL ICG in saline, by 25 h
[4] = test system: lymphatic vasculature of C57BL/6 mice; experiment: in vivo NIR fluorescence lymphatic imaging; parameters: species or system mouse; settings: intradermal 20 μL of 500 μM ICG or 100 μM cABD-IRDye800
Outline: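 Shaved female C57BL/6 mice, 6–7 weeks old, under 2–3% isoflurane on a 37° heating pad (~30 min per animal). Intradermal injection at the tail base, with the injection site taped over. Illumination by a 785 nm laser diode (80 mW) expanded to an ~8 cm area. EMCCD capture through an 830 nm bandpass filter at 200 ms per frame. Mice monitored during and after imaging.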

[5] = ref [27], cited from earlier work
[6] = water-octanol partition coefficient; assay type: physicochemical
[7] = fluorescence optical properties; assay type: physicochemical; settings: 785/830 nm
[8] = biological target: mouse serum albumin (mouse, UniProt P07724 25-608); experiment: SPR

percent of maximal fluorescence intensity retained over the study period [2]: at least 80% | ICG peak remaining [3]: 30% | degradation peak [3]: 70%
Molecule: CC1(C)C(/C=C/C=C/C=C/C=C2\N(CCCCS(=O)(=O)O)c3ccc4ccccc4c3C2(C)C)=[N+](CCCCS(=O)(=O)[O-])c2ccc3ccccc3c21 [ICG, indocyanine green]
known lifetime [1]: 0.56 ns | adverse events during and after imaging [4]: none | half life ([5]; ambient temperature under normal light): 14 h | half life ([5]; aqueous solution, darkness, low temperature (8°C)): approximately 20 h | half life ([5]; aqueous solution, exposure to light at 786 nm): 2.3 h

percent of maximum fluorescence remaining at 50 min ([2]; intradermal 20 μL of 100 μM, 50 min): less than 30%
Molecule: CC1(C)C(/C=C/C2=C(Oc3ccc(S(=O)(=O)O)cc3)C(=C/C=C3/N(CCCCS(=O)(=O)O)c4ccc(S(=O)(=O)[O-])cc4C3(C)C)/CCC2)=[N+](CCCCCC(=O)O)c2ccc(S(=O)(=O)O)cc21 [IRDye800]

Further lines, the molecule ahead of its results:

Molecule: CC[C@H](C)[C@H](NC(=O)[C@H](CC(C)C)NC(=O)[C@H](CCCNC(=N)N)NC(C)=O)C(=O)N[C@@H](CCC(=O)O)C(=O)N[C@@H](CC(=O)O)C(=O)N[C@H](C(=O)N[C@H]1CSSC[C@@H](C(=O)N[C@@H](CC(C)C)C(=O)N[C@@H](Cc2c[nH]c3ccccc23)C(=O)N[C@@H](CCC(=O)O)C(=O)N[C@@H](CC(=O)O)C(=O)N[C@@H](CC(=O)O)C(=O)N[C@@H](CCCCNC(=O)CCCCCN2C(=CC=C3CCCC(C=CC4=[N+](CCCCS(=O)(=O)O)c5ccc(S(=O)(=O)[O-])cc5C4(C)C)=C3Oc3ccc(S(=O)(=O)O)cc3)C(C)(C)c3cc(S(=O)(=O)O)ccc32)C(N)=O)NC(=O)CNC(=O)[C@H](Cc2c[nH]c3ccccc23)NC(=O)[C@H](CCCNC(=N)N)NC(=O)[C@@H]2CCCN2C(=O)[C@H](CC(C)C)NC1=O)[C@@H](C)CC [cABD-IRDye800] (Ac-RLIEDICLPRWGCLWEDDK(IRDye800CW)-NH2; disulfide 7-13; N-terminus and C-terminus assumed)
percent of maximal fluorescence intensity retained over the study period [2]: at least 80% | logP [6]: -0.53 | adverse events during and after imaging [4]: none | lifetime relative to ICG [7]: 1.6 times

Molecule: RLIEDICLPRWGCLWEDDK (disulfide 7-13; also: Dylight680 conjugated, site not given here) [cABD conjugated to Dylight680]
Kd [8]: 0.032 µM
